One may read the MIC as the lowest concentration that inhibits growth of the organism. Read a low MIC as a more susceptible organism. The MIC80 is an inhibitory concentration at the 80% level, which refers to growth in some studies and to a panel of isolates in others. A high value points to weaker potency.

Common to all, as to format: functional
The subject of one experiment is Nannizzia gypsea. Description: Antifungal activity against Microsporum gypseum clinical isolate by serial dilution method. The method, boiled down: (§1)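 Broth serial dilution in 96-well microplates against a panel of five human pathogenic fungi. Activity is reported as the minimal inhibitory concentration (MIC), and fluconazole served as the positive control.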
The test system of another experiment is Cryptococcus neoformans. Description: Antifungal activity against Cryptococcus neoformans by serial dilution method. The method, boiled down:
as §1

In another experiment the test system is Candida albicans. Description: Antifungal activity against Candida albicans by serial dilution method. The method, boiled down: as §1
The test system of experiment [1] is Trichophyton rubrum. Description: Antifungal activity against Trichophyton rubrum.
In the next experiment the test system is Candida parapsilosis. Description: Antifungal activity against Candida parapsilosis clinical isolate by serial dilution method. The conditions noted are these: Lodderomyces parapsilosis. The method, boiled down:
as §1

The subject of experiment [2] is Trichophyton rubrum. Description: Antifungal activity against Trichophyton rubrum clinical isolate by serial dilution method. The method, boiled down:
as §1

In brackets after ≈: the same amount, converted by molar mass.

On to `CCCCC(=O)OCC#Cc1coc2cc(OC)ccc2c1=O`, for which the MIC in the experiment with Nannizzia gypsea amounted to 25 µg/mL (≈ 79.5 µM); in the experiment on Cryptococcus neoformans, 25 µg/mL (≈ 79.5 µM); with Candida albicans it was 25 µg/mL (≈ 79.5 µM); with Candida parapsilosis it was 25 µg/mL (≈ 79.5 µM); with Trichophyton rubrum [2], 1.5 µg/mL (≈ 4.77 µM). The molecule further showed an MIC80 in the experiment on Trichophyton rubrum [1] of 1.5 µg/mL (≈ 4.77 µM).

With `COc1ccc2c(=O)c(C#CCO)coc2c1`, the MIC with Nannizzia gypsea, against Cryptococcus neoformans, with Candida albicans, with Candida parapsilosis and in the experiment with Trichophyton rubrum [2] was more than 100 µg/mL each time.

In the case of `COc1ccc2c(=O)c(C#CCOC(C)=O)coc2c1`, the MIC against Nannizzia gypsea is 25 µg/mL (≈ 91.8 µM); with Cryptococcus neoformans, more than 100 µg/mL; with Candida albicans, more than 100 µg/mL; against Candida parapsilosis, more than 100 µg/mL; in the experiment with Trichophyton rubrum [2], more than 100 µg/mL.

Take `CCCCCCCC(=O)OCC#Cc1coc2cc(OC)ccc2c1=O`: the minimal inhibitory concentration (MIC) against Nannizzia gypsea, against Cryptococcus neoformans, in the experiment with Candida albicans, against Candida parapsilosis and in the experiment on Trichophyton rubrum [2] was more than 100 µg/mL in each case.

Take `COc1ccc2c(=O)c(C#CCOC(=O)CCCCC(C)C)coc2c1`: the MIC was 12.5 µg/mL (≈ 35.1 µM) in the experiment with Nannizzia gypsea; 50 µg/mL (≈ 140 µM) with Cryptococcus neoformans; more than 100 µg/mL against Candida albicans; 25 µg/mL (≈ 70.1 µM) against Candida parapsilosis; 12.5 µg/mL (≈ 35.1 µM) against Trichophyton rubrum [2].

On to `COc1ccc2c(=O)c(C#CCOC(=O)C3C(C)(C)C3(C)C)coc2c1`, for which the minimum inhibitory concentration (MIC) against Nannizzia gypsea is 12.5 µg/mL (≈ 35.3 µM); with Cryptococcus neoformans, more than 100 µg/mL; against Candida albicans, more than 100 µg/mL; in the experiment on Candida parapsilosis it was more than 100 µg/mL; in the experiment with Trichophyton rubrum [2] it was more than 100 µg/mL.

Take `COc1ccc2c(=O)c(C#CCOC(=O)c3ccc([N+](=O)[O-])cc3)coc2c1`: the MIC against Nannizzia gypsea, in the experiment on Cryptococcus neoformans, against Candida albicans, with Candida parapsilosis and with Trichophyton rubrum [2] was more than 100 µg/mL throughout.

Consider `COc1ccc2c(=O)c(C#CCOC(=O)c3cc([N+](=O)[O-])cc([N+](=O)[O-])c3)coc2c1`, for which the MIC against Nannizzia gypsea was 50 µg/mL (≈ 118 µM); with Cryptococcus neoformans, more than 100 µg/mL; in the experiment with Candida albicans, more than 100 µg/mL; in the experiment on Candida parapsilosis it was more than 100 µg/mL; against Trichophyton rubrum [2], 50 µg/mL (≈ 118 µM).

For the molecule `COc1ccc2c(=O)c(C#CCOC(=O)c3ccccc3)coc2c1`, the minimum inhibitory concentration (MIC) against Nannizzia gypsea, with Cryptococcus neoformans, with Candida albicans, against Candida parapsilosis and in the experiment on Trichophyton rubrum [2] was more than 100 µg/mL throughout.

Turning to `COc1ccc2c(=O)c(C#CCOC(=O)Cc3ccccc3)coc2c1`, the MIC in the experiment with Nannizzia gypsea, in the experiment with Cryptococcus neoformans, against Candida albicans, against Candida parapsilosis and with Trichophyton rubrum [2] was more than 100 µg/mL throughout.

`COc1ccc2c(=O)c(C#CCOC(=O)Cc3ccc(Cl)cc3)coc2c1`: the MIC against Nannizzia gypsea, in the experiment on Cryptococcus neoformans, in the experiment on Candida albicans, against Candida parapsilosis and in the experiment with Trichophyton rubrum [2] was more than 100 µg/mL throughout.

For `COc1ccc2c(=O)c(C#CCOC(=O)Cc3ccccc3Cl)coc2c1`, the MIC is 50 µg/mL (≈ 131 µM) against Nannizzia gypsea; more than 100 µg/mL with Cryptococcus neoformans; more than 100 µg/mL in the experiment on Candida albicans; more than 100 µg/mL with Candida parapsilosis; 50 µg/mL (≈ 131 µM) against Trichophyton rubrum [2].

For the molecule `CCC(=O)OCC#Cc1coc2cc(OC)ccc2c1=O`, the MIC against Nannizzia gypsea was determined as 12.5 µg/mL (≈ 43.7 µM); with Cryptococcus neoformans, 25 µg/mL (≈ 87.3 µM); with Candida albicans, 25 µg/mL (≈ 87.3 µM); against Candida parapsilosis, 25 µg/mL (≈ 87.3 µM); in the experiment on Trichophyton rubrum [2] it was 6.25 µg/mL (≈ 21.8 µM).

For the molecule `CCCC(=O)OCC#Cc1coc2cc(OC)ccc2c1=O`, the MIC is 25 µg/mL (≈ 83.2 µM) against Nannizzia gypsea; 50 µg/mL (≈ 166 µM) in the experiment with Cryptococcus neoformans; 12.5 µg/mL (≈ 41.6 µM) with Candida albicans; 50 µg/mL (≈ 166 µM) with Candida parapsilosis; 12.5 µg/mL (≈ 41.6 µM) against Trichophyton rubrum [2].

As for `COc1ccc2c(=O)c(C#CCOC(=O)C(C)C)coc2c1`, the MIC against Nannizzia gypsea came to 25 µg/mL (≈ 83.2 µM); in the experiment with Cryptococcus neoformans, 50 µg/mL (≈ 166 µM); in the experiment on Candida albicans it was 50 µg/mL (≈ 166 µM); with Candida parapsilosis, 12.5 µg/mL (≈ 41.6 µM); against Trichophyton rubrum [2], 3.12 µg/mL (≈ 10.4 µM).

As for `COc1ccc2c(=O)c(C#CCOC(=O)CC(C)C)coc2c1`, the MIC against Nannizzia gypsea is 25 µg/mL (≈ 79.5 µM); in the experiment on Cryptococcus neoformans, 50 µg/mL (≈ 159 µM); in the experiment on Candida albicans, more than 100 µg/mL; with Candida parapsilosis, 50 µg/mL (≈ 159 µM); against Trichophyton rubrum [2], 6.25 µg/mL (≈ 19.9 µM).

In the case of `CCCCCC(=O)OCC#Cc1coc2cc(OC)ccc2c1=O`, the MIC was 12.5 µg/mL (≈ 38.1 µM) against Nannizzia gypsea; more than 100 µg/mL in the experiment on Cryptococcus neoformans; more than 100 µg/mL with Candida albicans; 50 µg/mL (≈ 152 µM) in the experiment on Candida parapsilosis; 25 µg/mL (≈ 76.1 µM) in the experiment on Trichophyton rubrum [2].

For the molecule `COc1ccc2c(=O)c(C#CCOC(=O)C3CCCCC3)coc2c1`, the MIC with Nannizzia gypsea, against Cryptococcus neoformans, against Candida albicans, against Candida parapsilosis and in the experiment with Trichophyton rubrum [2] was more than 100 µg/mL each time.

Turning to `CCCCCCC(=O)OCC#Cc1coc2cc(OC)ccc2c1=O`, the MIC in the experiment on Nannizzia gypsea, in the experiment on Cryptococcus neoformans, in the experiment on Candida albicans, in the experiment with Candida parapsilosis and in the experiment on Trichophyton rubrum [2] was more than 100 µg/mL in each case.

On to `OC(Cn1cncn1)(Cn1cncn1)c1ccc(F)cc1F` [FLUCONAZOLE], for which the MIC with Nannizzia gypsea was 0.5 µg/mL (≈ 1.63 µM); in the experiment with Cryptococcus neoformans it was 1 µg/mL (≈ 3.27 µM); with Candida albicans, 0.25 µg/mL (≈ 0.816 µM); against Candida parapsilosis it was 32 µg/mL (≈ 104 µM); with Trichophyton rubrum [2], 0.25 µg/mL (≈ 0.816 µM).

Values taken from ChEMBL document CHEMBL1287666, “Synthesis and in vitro antifungal activities of new 3-substituted benzopyrone derivatives” (2010).
